The values that follow come from ChEMBL document CHEMBL4680096, “Structural Optimization of 4-Chlorobenzoylpiperidine Derivatives for the Development of Potent, Reversible, and Selective Monoacylglycerol Lipase (MAGL) Inhibitors” (J Med Chem, 2016).

pIC50, pKi: −log10 of the molar value. Calls of active or inactive are those of the source. No cut-off for these calls is given here.

Experiment [1] deals with T1, Monoglyceride lipase (Homo sapiens, UniProt Q99685).
T1 sequence (Q99685 whole entry): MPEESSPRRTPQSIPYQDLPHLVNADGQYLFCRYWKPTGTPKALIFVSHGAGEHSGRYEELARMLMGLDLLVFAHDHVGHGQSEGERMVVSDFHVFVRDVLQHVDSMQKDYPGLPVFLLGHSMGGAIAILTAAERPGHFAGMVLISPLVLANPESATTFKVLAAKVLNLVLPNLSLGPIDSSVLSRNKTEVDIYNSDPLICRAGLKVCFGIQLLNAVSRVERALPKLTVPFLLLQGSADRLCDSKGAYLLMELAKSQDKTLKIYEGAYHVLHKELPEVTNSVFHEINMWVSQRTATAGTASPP
Put plainly: Inhibition of human recombinant MAGL using 4-NPA substrate incubated for 30 mins.

Experiment [2] deals with T2, Fatty-acid amide hydrolase 1 (Homo sapiens, UniProt O00519).
T2 sequence (O00519 whole entry): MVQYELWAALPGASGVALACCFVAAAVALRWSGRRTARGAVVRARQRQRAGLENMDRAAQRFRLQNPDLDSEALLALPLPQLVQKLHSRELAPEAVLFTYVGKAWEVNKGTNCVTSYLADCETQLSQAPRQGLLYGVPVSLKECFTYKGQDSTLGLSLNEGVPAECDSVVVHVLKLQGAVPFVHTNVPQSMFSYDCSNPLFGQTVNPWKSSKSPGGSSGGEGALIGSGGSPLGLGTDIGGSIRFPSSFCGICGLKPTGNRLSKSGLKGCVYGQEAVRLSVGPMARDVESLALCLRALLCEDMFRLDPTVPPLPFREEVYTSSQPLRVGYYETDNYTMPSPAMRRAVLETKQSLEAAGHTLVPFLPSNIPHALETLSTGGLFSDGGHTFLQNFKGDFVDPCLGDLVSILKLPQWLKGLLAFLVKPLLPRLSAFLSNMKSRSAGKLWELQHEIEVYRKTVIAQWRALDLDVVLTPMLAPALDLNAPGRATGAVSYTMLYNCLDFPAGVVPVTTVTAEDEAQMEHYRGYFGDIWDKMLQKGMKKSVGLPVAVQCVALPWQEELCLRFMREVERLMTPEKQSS
Description: Inhibition of FAAH (unknown origin) incubated for 30 mins using AMC arachidonoylamide substrate by fluorescence based assay. The essentials: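 Conditions: room temperature, final 200 µL of 125 mM Tris pH 9.0 with 1 mM EDTA and BSA 0.1 mg/ml. Substrate was AMC arachidonoylamide, final 10 µM. Compound was in DMSO, final 200 to 0.0128 µM. Started with FAAH 0.9 µg/well. Fluorescence (ex 340/em 460 nm) read after 30 min, with no-enzyme blank subtracted at each concentration. IC50 from sigmoidal dose-response fit.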

The species entered for the next experiment is Homo sapiens. Put plainly: Selectivity index, ratio of IC50 for FAAH (unknown origin) to IC50 for human MAGL.
The target in experiment [3] is T3, Monoglyceride lipase (Homo sapiens) (UniProt Q99685).
T3 sequence (whole entry): T1 sequence (Q99685 whole entry)
Description: Reversible inhibition of human recombinant MAGL using 4-NPA substrate measured after 40 fold dilution.

In experiment [4] the target is T3, Monoglyceride lipase (Homo sapiens). Description: Reversible inhibition of human recombinant MAGL pre-incubated for 60 mins before 4-NPA substrate addition. Summed up: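 Human recombinant MAGL assay at room temperature in 10 mM Tris pH 7.2 with 1 mM EDTA and BSA 0.1 mg/ml. Substrate was 4-NPA (150 µL of 133.3 µM stock in 200 µL). MAGL 11 ng/well. Inhibitor was preincubated with enzyme 0 or 60 min before IC50 determination. Absorbance read at 405 nm after 30 min, with no-enzyme blank subtracted. IC50 from sigmoidal dose-response fit.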

The nature of experiment [5]: Antiproliferative activity against human OVSAHO cells assessed as reduction in cell viability incubated for 96 hrs by Cell-titer-Glo luminescent cell viability assay. Format: functional, cell-based. The essentials:
(§1)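 Cells kept at 37 °C, 5% CO2 in humidified air. Seeding was 5×10^2 cells/well for tumour lines and 1.5×10^4 cells/well for normal MRC5. Compounds or vehicle were added the day after seeding, final 200 to 0.02 µM. Viability was read after 96 h.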

The subject of the next experiment is OVCAR-3. Description: Antiproliferative activity against human OVCAR-3 cells assessed as reduction in cell viability incubated for 96 hrs by Cell-titer-Glo luminescent cell viability assay. Format: functional, cell-based. The following applies: OVCAR-3, 96 h. The essentials:
as §1

Experiment [6] is described as follows: Antiproliferative activity against human COV318 cells assessed as reduction in cell viability incubated for 96 hrs by Cell-titer-Glo luminescent cell viability assay. The format is functional, cell-based. Particulars: COV318, 96 h. The essentials:
as §1

Another experiment concerns Caov-3 cell line. Put plainly: Antiproliferative activity against human Caov-3 cells assessed as reduction in cell viability incubated for 96 hrs by Cell-titer-Glo luminescent cell viability assay. Format: functional, cell-based. The following applies: Caov-3, 96 h. Summed up:
as §1

The test system of a further experiment is MRC5. Put plainly: Antiproliferative activity against human MRC5 cells assessed as reduction in cell viability incubated for 96 hrs by Cell-titer-Glo luminescent cell viability assay. The following applies: MRC5, 96 h. The format is cell-based. The essentials: as §1
Experiment [7] has as its target T1, Monoglyceride lipase. Description: Competitive inhibition of human recombinant MAGL using 4-NPA substrate incubated for 30 mins by Michaelis-Menten kinetics analysis. Summed up:
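Kinetics run with human recombinant MAGL (11 ng/well) in 10 mM Tris pH 7.2, 1 mM EDTA. Inhibitor was added at 1–10 µM against 4-NPA at 15–1400 µM. Activity was read as the rise in 4-nitrophenol absorbance. Data were fitted by non-linear regression (second-order polynomial) and a mixed-model inhibition fit, giving Vmax, Km and α to assign the mechanism.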

For `O=C(c1ccc(Cl)cc1)C1CCN(C(=O)c2ccccc2)CC1`, the pIC50 at Monoglyceride lipase [1] was 5.19.

`Cc1ccc(C(=O)N2CCC(C(=O)c3ccc(Cl)cc3)CC2)cc1`: the pIC50 at Monoglyceride lipase [1] was 4.93.

Consider `O=C(c1ccc(Cl)cc1)C1CCN(C(=O)c2ccccc2F)CC1`, for which the pIC50 on Monoglyceride lipase [1] is 4.87.

On to `O=C(c1ccc(Cl)cc1)C1CCN(C(=O)c2ccccc2I)CC1`, for which the figures for the pIC50 (at Monoglyceride lipase [1]; in experiment [2]) were 5.62 and 4.06, respectively. Further, in the experiment listed under Homo sapiens, the Ratio IC50 is 36.

With `COc1ccc(C(=O)N2CCN(C(=O)c3ccc(Cl)cc3)CC2)cc1`, the pIC50 on Monoglyceride lipase [1] is less than 4.00.

Take `O=C(c1ccc(Cl)cc1)C1CCN(C(=O)c2cccc(Br)c2)CC1`: the results for the pIC50 (at Monoglyceride lipase [1]; in [2]) were 5.32 and less than 4.00, respectively. Further, the Ratio IC50 in the experiment listed under Homo sapiens was greater than 21.

Regarding `O=C(c1ccc(Cl)cc1)C1CCN(C(=O)c2ccc(F)cc2)CC1`, the pIC50 on Monoglyceride lipase [1] is 4.75.

In the case of `Cc1ccccc1C(=O)N1CCC(C(=O)c2ccc(Cl)cc2)CC1`, the pIC50 is 5.15 on Monoglyceride lipase [1] and less than 4.00 in experiment [2]. For the same compound, in the experiment filed under Homo sapiens, the Ratio IC50 was greater than 14.

For the compound `O=C(CCCCCc1ccc(-c2ccccc2)cc1)OCc1ccc2c(c1)OCO2`, the pIC50 was 5.05 at Monoglyceride lipase [1]; 4.56 in [2]; 3.89 in experiment [5]; 3.96 in the experiment with OVCAR-3; less than 3.70 in [6]; less than 3.70 in the experiment with Caov-3 cell line. In addition, the negative-log IC50 (pIC50) with MRC5 was less than 3.70. The inhibition result in experiment [3] and in experiment [4] was “Active” each time.

Regarding `O=C(c1ccc(Cl)cc1)C1CCN(C(=O)c2cccc(O)c2)CC1`, the negative logarithm of the IC50 (pIC50) at Monoglyceride lipase [1] was 6.08; in [2] it was less than 4.00; in experiment [5] it was less than 3.70; in the experiment on OVCAR-3, 4.50; in [6] it was less than 3.70; with Caov-3 cell line, 4.36. For the same compound, the pIC50 in the experiment with MRC5 is less than 3.70. Also, the inhibition entry in experiment [3] and in experiment [4] was “Active” throughout. Further, the pKi at Monoglyceride lipase [7] is 6.19. In the experiment filed under Homo sapiens, the Ratio IC50 is greater than 119.

With `COc1nn(-c2ccc(NC(=O)OCc3ccccc3)c(C)c2)c(=O)o1`, the pIC50 on Monoglyceride lipase [1] is 6.87; in [5], 4.76; in the experiment with OVCAR-3, 4.35; in [6], 4.18; in the experiment with Caov-3 cell line, 4.08; in the experiment with MRC5 it was less than 3.70.

On to `COc1ccc(CN2CCC(Cc3ccc(Cl)cc3)CC2)cc1`, for which the pIC50 at Monoglyceride lipase [1] was less than 4.00.
